The target in one data set is Cav1.2 (Homo sapiens, UniProt Q13936). The data set is described as follows: Inhibition of Cav1.2 assessed as inhibition of calcium flux at 1 uM by cell based FLIPR assay. In a few lines:
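Cav1.2 counterscreen using a related calcium-influx FLIPR assay, run as % inhibition at single concentrations or as a titration.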

Data set [1] addresses T1, Voltage-dependent N-type calcium channel subunit alpha-1B (Homo sapiens, UniProt Q00975). Nature of the data set: Inhibition of Cav2.2 expressed HEK293 cells assessed as inhibition of calcium flux by FLIPR assay in presence of 30 mM of potassium. In kind it is cell-based. In a few lines: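 Calcium influx was read with a calcium-sensitive dye on FLIPR Tetra in CBK cells expressing α1B-1, α2-δ and β3a with Kir2.3. Cells were preincubated with compound in 30 mM K+, then channels were opened by 1:1 addition of 140 mM K+ solution. Compounds were screened at 1 μM, then titrated over 10 points (0.001–30 μM) in quadruplicate, mean ± SD. Values are averages of n ≥ 3.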
Target sequence in this assay (Q00975 whole entry): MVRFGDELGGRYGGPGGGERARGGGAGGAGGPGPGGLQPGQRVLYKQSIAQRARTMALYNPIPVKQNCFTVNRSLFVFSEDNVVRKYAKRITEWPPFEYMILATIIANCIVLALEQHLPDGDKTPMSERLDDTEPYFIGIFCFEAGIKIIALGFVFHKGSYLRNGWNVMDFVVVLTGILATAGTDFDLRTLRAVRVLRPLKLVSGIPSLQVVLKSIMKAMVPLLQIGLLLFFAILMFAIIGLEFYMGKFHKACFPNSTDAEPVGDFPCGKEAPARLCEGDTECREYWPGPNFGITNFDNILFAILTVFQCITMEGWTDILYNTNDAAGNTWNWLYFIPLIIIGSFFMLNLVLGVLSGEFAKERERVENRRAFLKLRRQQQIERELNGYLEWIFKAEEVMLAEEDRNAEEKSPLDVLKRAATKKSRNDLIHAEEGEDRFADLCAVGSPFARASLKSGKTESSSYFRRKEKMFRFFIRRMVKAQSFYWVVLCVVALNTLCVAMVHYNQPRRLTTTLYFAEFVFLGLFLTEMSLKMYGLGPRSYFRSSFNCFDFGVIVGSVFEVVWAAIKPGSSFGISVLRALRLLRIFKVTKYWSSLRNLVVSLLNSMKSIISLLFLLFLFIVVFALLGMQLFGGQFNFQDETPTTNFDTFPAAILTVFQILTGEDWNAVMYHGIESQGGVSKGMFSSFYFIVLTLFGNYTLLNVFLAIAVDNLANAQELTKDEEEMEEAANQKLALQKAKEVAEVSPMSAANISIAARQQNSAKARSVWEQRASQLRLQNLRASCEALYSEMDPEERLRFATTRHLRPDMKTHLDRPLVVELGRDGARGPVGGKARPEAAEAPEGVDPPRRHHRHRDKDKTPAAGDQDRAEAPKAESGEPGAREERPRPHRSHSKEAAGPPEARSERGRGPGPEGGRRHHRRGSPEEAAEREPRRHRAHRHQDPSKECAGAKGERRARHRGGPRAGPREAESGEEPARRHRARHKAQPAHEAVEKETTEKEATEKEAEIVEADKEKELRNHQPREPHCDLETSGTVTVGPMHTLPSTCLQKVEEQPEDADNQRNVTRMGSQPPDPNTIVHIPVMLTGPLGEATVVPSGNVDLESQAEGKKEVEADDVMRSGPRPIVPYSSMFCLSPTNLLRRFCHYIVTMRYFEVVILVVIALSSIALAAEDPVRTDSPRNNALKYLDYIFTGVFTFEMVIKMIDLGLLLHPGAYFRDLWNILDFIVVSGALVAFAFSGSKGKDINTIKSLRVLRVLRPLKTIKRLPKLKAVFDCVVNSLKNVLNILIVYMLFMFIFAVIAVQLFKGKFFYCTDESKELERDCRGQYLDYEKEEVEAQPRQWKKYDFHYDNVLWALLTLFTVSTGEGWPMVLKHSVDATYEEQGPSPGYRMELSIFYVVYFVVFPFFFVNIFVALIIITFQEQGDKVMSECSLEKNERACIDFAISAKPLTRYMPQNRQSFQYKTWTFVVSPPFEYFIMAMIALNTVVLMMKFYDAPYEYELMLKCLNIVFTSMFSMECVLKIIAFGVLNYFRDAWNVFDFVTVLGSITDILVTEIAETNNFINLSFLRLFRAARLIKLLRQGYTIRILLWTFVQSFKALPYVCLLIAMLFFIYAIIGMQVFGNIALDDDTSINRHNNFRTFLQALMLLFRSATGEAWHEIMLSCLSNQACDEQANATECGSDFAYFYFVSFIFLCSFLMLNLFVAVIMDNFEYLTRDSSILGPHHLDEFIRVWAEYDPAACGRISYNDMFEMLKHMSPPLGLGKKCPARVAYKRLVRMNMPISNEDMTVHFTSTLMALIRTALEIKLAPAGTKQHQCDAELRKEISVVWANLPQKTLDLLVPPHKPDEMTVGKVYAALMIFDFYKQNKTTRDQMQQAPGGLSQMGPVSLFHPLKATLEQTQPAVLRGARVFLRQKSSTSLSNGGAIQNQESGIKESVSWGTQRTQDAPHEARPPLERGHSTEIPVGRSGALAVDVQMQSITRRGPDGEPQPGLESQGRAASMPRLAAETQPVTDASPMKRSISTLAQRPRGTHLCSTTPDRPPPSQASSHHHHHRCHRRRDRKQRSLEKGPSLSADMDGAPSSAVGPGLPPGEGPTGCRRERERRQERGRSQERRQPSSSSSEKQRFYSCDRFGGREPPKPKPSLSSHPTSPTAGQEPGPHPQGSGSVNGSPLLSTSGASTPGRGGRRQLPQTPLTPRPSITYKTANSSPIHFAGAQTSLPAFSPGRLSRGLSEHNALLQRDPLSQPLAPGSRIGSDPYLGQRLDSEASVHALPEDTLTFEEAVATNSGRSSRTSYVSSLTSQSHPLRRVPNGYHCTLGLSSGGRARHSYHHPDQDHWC
For orientation: Calcium assays in cells follow changes in intracellular calcium, usually with a dye or a luminescent sensor.

Data set [2] concerns the target T1, Voltage-dependent N-type calcium channel subunit alpha-1B. The data set is described as follows: Inhibition of human Cav2.2 expressed CBK cells assessed as inhibition of channel current at 3 uM at holding membrane potential -40 mV by conventional patch clamp electrophysiology assay. A digest of the protocol:
(§1)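 Cav2.2 current block was measured at a depolarized (−40 mV) or hyperpolarized (−90 mV) potential. At −40 mV, n = 2, 3, 4 and 1 at 0.3, 1, 3 and 10 μM. At −90 mV, n = 4 and 6 at 3 and 10 μM. Values are mean ± SEM.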
Target sequence in this assay (Q00975 whole entry, looked up): as the sequence (Q00975 whole entry) above
A general note: In patch-clamp work, channel activity is measured electrically.

Data set [3] can be described thus: Metabolic stability in rat liver microsomes assessed as compound remaining at 1 uM after 1 hr. In kind it is ADME, Microsome. The following applies: read-out: Stability. In a few lines: (§2)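 Compound at 1 μM was incubated with human or rat liver microsomes (1 mg/mL) for 1 h, and the percentage of parent remaining was determined.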
A general note: Liver microsomes are vesicles of endoplasmic reticulum, rich in cytochrome P450 enzymes.

Data set [4] can be described thus: Plasma concentration in vagotomized dog at 1 mg/kg, iv after 30 mins. It is filed as ADME, organism-based, Canis lupus familiaris. Also noted: dose 1 mg/kg, route intravenous. In a few lines: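 Anesthetized, vagotomized dogs; intravenous infusion in sequential rising doses of 1, 3 and 10 mg/kg (cumulative); plasma exposure sampled at indicated time points, n = 3.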

The test system of the next data set is Mus musculus. The data set is described as follows: Antinociceptive activity in Cav2.2 deficient mouse assessed as reversal of complete Freund's adjuvant-induced pain at 30 mg/kg, po after 2 hrs. It is filed as functional.
The nature of data set [5]: Plasma clearance in rat at 3 mg/kg, po and 1 mg/kg, iv. It is filed as ADME, organism-based. In a few lines: (§3)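 Rat pharmacokinetics from iv and po arms: 0.6 mg/kg iv with 1.8 mg/kg po, or 1 mg/kg iv with 3 mg/kg po. AUC was normalized to po dose (μM·h·kg/mg). Clearance (mL/min/kg) and half-life come from the iv arm, and F% is oral bioavailability.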
Data set [6] in a line: Oral bioavailability in rat at 3 mg/kg. In kind it is ADME, organism-based. The following applies: in vivo. In a few lines:
as §3

Data set [7] concerns Canis familiaris. Nature of the data set: Cardiotoxicity in vagotomized dog assessed as QTc interval at 1 to 10 mg/kg, iv up to 90 mins. The following applies: in vivo, 1.5 h. On the set-up: dose 1-10 mg/kg, route intravenous. In kind it is toxicity, organism-based, Canis lupus familiaris. A digest of the protocol:
(§4)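 Anesthetized, vagotomized dogs received an intravenous infusion in sequential rising cumulative doses of 1, 3 and 10 mg/kg. MAP, HR, QRS, PR and QTc were monitored, with plasma exposure sampled at the indicated time points (n = 3).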

The nature of data set [8]: Metabolic stability in human liver microsomes assessed as compound remaining at 1 uM after 1 hr. The following applies: read-out: Stability. In kind it is ADME, Microsome. In a few lines:
as §2

Data set [9] is described as follows: Tmax in rat at 3 mg/kg. It is filed as ADME, organism-based. On the set-up: dose 3 mg/kg. The following applies: in vivo. In a few lines:
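Rat pharmacokinetics: 3 mg/kg po arm alongside 1 mg/kg iv; tmax from oral arm, half-life from iv dosing.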

Data set [10] in a line: Fraction unbound in rat plasma. It is filed as ADME, cell-free.
The next data set deals with Blood. Nature of the data set: Drug metabolism in Sprague-Dawley rat assessed as 3-trifluoromethylbenzenesulfonamide level in blood at 10 mg/kg, po after 8 hrs. In kind it is ADME, organism-based. Also noted: dose 10 mg/kg, route oral. The following applies: in vivo. In a few lines: (§5)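 Male Sprague-Dawley rats were given a 10 mg/kg oral dose. Parent and metabolite concentrations were measured in whole blood and brain over time, including 8 h postdose.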

The test system of another data set is Brain. Nature of the data set: Drug metabolism in Sprague-Dawley rat assessed as 3-trifluoromethylbenzenesulfonamide level in brain at 10 mg/kg, po after 8 hrs. Also noted: dose 10 mg/kg, route oral. The following applies: in vivo. In kind it is ADME, organism-based. In a few lines: as §5
A short description of data set [11]: Plasma concentration in rat complete Freund's adjuvant-induced pain model at 10 mg/kg, po after 3 hrs. It is filed as ADME, organism-based. Also noted: dose 10 mg/kg, route oral. A digest of the protocol:
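Separate CFA-treated rats given single oral 10 mg/kg dose; plasma exposure measured 3 h after dosing.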

Data set [12] relates to Rattus norvegicus. The data set is described as follows: Antinociceptive activity in po dosed rat assessed as reversal of complete Freund's adjuvant-induced pain after 3 hrs. It is filed as functional, organism-based. A digest of the protocol: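 In the rat CFA inflammatory pain model, compound was given orally at 30 mg/kg and allodynia was read at 1 and 3 h postdose. Average % reversal = (postdose − predose)/(preinjury − predose) for each rat, n = 6. Plasma exposure at 3 h was measured in satellite rats (n = 2).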

In data set [13] the test system is Canis familiaris. The data set is described as follows: Cardiotoxicity in vagotomized dog assessed as heart rate at 1 to 10 mg/kg, iv up to 90 mins. It is filed as toxicity, organism-based, Canis lupus familiaris. Also noted: dose 1-10 mg/kg, route intravenous. The following applies: in vivo, 1.5 h. A digest of the protocol:
as §4

Data set [14] has as its system Canis familiaris. Nature of the data set: Cardiotoxicity in vagotomized dog assessed as mean arterial pressure at 1 to 10 mg/kg, iv up to 90 mins. It is filed as toxicity, organism-based, Canis lupus familiaris, Artery. On the set-up: dose 1-10 mg/kg, route intravenous. The following applies: in vivo, 1.5 h. A digest of the protocol: as §4
In data set [15] the test system is Rattus norvegicus. The data set is described as follows: Dose normalized AUC in rat at 3 mg/kg, po and 1 mg/kg, iv. It is filed as ADME, organism-based. The following applies: in vivo. In a few lines: as §3
Another data set deals with hERG (Homo sapiens, UniProt Q12809). The data set is described as follows: Displacement of [35S]-MK-0499 from human ERG at 10 uM. The following applies: probe [35S]-MK-0499. In a few lines:
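hERG binding was measured as displacement of 35S-labeled MK-0499 at single test concentrations.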

Data set [16] deals with T1, Voltage-dependent N-type calcium channel subunit alpha-1B. Nature of the data set: Inhibition of human Cav2.2 expressed CBK cells assessed as inhibition of channel current at <1 uM at holding membrane potential -40 mV by conventional patch clamp electrophysiology assay. A digest of the protocol:
as §1
Target sequence in this assay (Q00975 whole entry, looked up): as the sequence (Q00975 whole entry) above

In data set [17] the test system is Rattus norvegicus. Nature of the data set: Antinociceptive activity in rat assessed as reversal of complete Freund's adjuvant-induced pain at 10 mg/kg, po after 3 hrs. In kind it is functional. In a few lines:
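Rats had complete Freund's adjuvant-induced inflammatory pain and got oral dosing. Allodynia was read at 1 and 3 h postdose. Percent reversal per rat = (postdose − predose)/(preinjury − predose). Groups had at least six animals, reported as mean + SEM.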

The next data set concerns the target T2, PXR (Homo sapiens, UniProt O75469).
T2 sequence (O75469 whole entry): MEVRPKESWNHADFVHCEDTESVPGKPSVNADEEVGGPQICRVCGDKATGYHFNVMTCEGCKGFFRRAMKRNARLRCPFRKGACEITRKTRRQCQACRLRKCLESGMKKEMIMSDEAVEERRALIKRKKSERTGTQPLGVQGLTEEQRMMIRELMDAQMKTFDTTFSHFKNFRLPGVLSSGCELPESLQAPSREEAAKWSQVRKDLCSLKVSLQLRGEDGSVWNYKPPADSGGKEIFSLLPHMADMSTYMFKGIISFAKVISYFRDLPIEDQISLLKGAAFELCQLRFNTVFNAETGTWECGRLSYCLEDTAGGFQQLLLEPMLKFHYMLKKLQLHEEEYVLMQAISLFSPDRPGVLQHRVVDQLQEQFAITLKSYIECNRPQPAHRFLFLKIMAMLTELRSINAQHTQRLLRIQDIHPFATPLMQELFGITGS
Nature of the data set: Activation of PXR at 10 uM relative to control. The following applies: read-out: max activation.

Sequence of Cav1.2 (Q13936 whole entry): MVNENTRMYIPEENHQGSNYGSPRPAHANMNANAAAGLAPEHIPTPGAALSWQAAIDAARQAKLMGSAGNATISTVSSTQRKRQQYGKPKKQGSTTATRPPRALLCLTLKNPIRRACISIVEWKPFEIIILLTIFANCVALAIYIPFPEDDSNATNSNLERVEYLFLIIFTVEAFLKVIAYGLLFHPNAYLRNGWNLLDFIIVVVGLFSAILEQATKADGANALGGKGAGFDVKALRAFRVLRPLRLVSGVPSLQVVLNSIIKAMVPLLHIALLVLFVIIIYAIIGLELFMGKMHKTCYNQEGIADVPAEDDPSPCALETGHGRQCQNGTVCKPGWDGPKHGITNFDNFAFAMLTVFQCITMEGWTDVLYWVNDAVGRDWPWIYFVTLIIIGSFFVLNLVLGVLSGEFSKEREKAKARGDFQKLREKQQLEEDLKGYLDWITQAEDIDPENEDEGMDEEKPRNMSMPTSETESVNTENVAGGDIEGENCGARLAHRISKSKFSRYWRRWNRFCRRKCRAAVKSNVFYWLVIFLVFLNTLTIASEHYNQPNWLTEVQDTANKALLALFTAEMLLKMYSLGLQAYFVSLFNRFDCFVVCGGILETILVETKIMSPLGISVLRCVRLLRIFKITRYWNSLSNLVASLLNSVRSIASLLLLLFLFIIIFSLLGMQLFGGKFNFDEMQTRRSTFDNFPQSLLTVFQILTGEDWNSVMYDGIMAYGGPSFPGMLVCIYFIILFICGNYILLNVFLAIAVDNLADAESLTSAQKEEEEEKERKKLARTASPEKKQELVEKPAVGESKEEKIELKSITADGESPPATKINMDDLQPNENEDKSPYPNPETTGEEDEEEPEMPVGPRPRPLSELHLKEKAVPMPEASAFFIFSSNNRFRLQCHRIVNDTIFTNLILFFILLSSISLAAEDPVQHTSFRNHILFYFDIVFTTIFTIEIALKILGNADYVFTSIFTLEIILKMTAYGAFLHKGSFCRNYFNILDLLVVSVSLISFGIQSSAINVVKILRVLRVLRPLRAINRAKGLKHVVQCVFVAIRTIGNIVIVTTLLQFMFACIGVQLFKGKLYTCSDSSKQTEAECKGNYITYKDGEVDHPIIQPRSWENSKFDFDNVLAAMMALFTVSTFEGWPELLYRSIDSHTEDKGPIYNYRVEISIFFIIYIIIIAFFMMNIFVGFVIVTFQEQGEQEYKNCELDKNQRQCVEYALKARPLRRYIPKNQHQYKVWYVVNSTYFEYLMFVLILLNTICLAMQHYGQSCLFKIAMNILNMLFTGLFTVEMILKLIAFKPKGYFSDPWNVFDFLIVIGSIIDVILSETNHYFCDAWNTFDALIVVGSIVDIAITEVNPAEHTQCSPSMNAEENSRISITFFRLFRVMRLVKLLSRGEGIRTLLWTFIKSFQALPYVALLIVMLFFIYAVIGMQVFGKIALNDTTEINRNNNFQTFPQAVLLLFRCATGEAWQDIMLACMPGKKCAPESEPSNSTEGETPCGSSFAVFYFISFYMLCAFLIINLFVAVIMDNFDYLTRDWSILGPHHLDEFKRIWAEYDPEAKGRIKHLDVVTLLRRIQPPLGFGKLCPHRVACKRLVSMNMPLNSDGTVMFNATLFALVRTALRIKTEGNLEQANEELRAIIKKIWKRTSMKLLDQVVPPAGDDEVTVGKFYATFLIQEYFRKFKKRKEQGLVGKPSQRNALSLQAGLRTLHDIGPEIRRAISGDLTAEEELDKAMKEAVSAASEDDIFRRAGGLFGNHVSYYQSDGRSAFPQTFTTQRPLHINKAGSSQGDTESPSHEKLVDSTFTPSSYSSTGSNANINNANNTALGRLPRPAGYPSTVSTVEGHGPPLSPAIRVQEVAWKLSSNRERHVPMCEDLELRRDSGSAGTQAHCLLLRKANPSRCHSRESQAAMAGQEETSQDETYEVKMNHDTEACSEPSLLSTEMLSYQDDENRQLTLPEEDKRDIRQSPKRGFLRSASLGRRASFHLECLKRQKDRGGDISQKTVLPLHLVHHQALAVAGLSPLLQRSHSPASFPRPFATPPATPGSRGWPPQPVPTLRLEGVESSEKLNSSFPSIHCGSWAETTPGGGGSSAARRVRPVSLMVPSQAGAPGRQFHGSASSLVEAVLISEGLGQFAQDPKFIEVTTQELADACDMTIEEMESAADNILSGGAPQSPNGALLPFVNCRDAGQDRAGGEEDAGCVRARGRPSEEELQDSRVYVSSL

For the compound `CS(=O)(=O)c1ccc(F)cc1C(=O)N1CCC(N(C2CC2)S(=O)(=O)c2cccc(C(F)(F)F)c2)CC1`, the inhibition at 1 µM at Cav1.2 stood at 18%. For the same compound, the 50% inhibitory concentration (IC50) in data set [1] was found to be 560 nM. Moreover, the inhibition in data set [2] was 84%; in [16], more than 50%. The remaining at 1 h, 1 µM in [3] was found to be 40%; in [8] it was 30%. In [4], this compound came in with a concentration at 0.5 h of 1960 nM. For the same compound, the Activity was 4% with Mus musculus; “Non-toxic” in the data set with Canis familiaris [7]; “Dose-dependent effect” with Rattus norvegicus [12]; “Non-toxic” in the data set with Canis familiaris [13]; “Non-toxic” in the data set with Canis familiaris [14]; 49% in the data set on Rattus norvegicus [17]. In data set [5], the clearance is 35 mL/min/kg. Further, the bioavailability in data set [6] came to 99%. The time to peak (Tmax) in [9] turned out to be 1.7 h. The compound also registered a free fraction (fraction unbound) in [10] of 0.02. The Drug metabolism in the data set on Blood was 6.1 µM; in the data set on Brain it was “Active”. Moreover, the concentration at 3 h in [11] was found to be 1660 nM. For the same compound, in the data set with Rattus norvegicus [15], the AUC/dose is 0.86 µM·kg·h/mg. This compound also registered an inhibition at 10 µM on hERG of 32%. For the same compound, the Emax at 10 µM at PXR was 124%.

For orientation: inhibition means the change of the read-out against control, counted positive when it falls. Broadly, the IC50 is the midpoint of a concentration-inhibition curve. The term bioavailability denotes the share of a dose that reaches the circulation, judged against a reference dose that is usually intravenous. Low values mean little systemic uptake, high ones much systemic uptake. Usually Tmax stands for the time at which the peak concentration occurs. By fraction unbound is commonly meant the share of the substance not bound to proteins or other matrix. Read a low fraction unbound as extensive binding.

For the origin of these results see ChEMBL document CHEMBL2176883, “Aminopiperidine sulfonamide Cav2.2 channel inhibitors for the treatment of chronic pain” (J Med Chem, 2012).
